Screening data (PubChem BioAssay)
Compounds with a hit are over-represented: about 1.6% of the library has one in this group of screens.
DNMT1 inh: human DNMT1 methyltransferase inhibitors, primary screen, biochemical, molecular beacon, fluorescence, HinP1I cleavage, uHTS; DNA (cytosine-5)-methyltransferase 1 (Homo sapiens), P26358; inhibition (reported as % activation of signal), % at 10 µM; actives 0.83% (n = 360,000); in the data active means inhibition above about 50%
LMPTP block: LMPTP phosphatase inhibitors, primary screen, biochemical, fluorescence intensity, uHTS | Low molecular weight phosphotyrosine protein phosphatase (Homo sapiens), P24666 | recombinant LMPTP-A, OMFP fluorogenic substrate | inhibition, % at 20 µM | actives 0.22% (n = 360,000);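 active means compounds that cut the enzyme signal by at least half of the control window in the single-dose screen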
Target sequence (P24666 whole entry, looked up): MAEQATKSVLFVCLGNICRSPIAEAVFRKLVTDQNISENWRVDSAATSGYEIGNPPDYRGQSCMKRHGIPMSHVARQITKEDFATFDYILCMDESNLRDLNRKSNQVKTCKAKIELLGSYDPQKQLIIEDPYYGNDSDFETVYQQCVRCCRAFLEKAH
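Test system: LMPTP-A phosphatase enzyme; input: 0.625 nM LMPTP-A final; reagent: OMFP substrate, 400 µM final; compound dosing: 20 µM single dose, 3% DMSO; incubation: 50 min dark incubation at room temperature; measured by: endpoint fluorescence intensity from OMFP dephosphorylation; measure: % inhibition relative to no-enzyme and uninhibited control wells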
SUMO1-SIM PPI: modulators of SUMO1 protein-protein interactions, primary screen, biochemical, uHTS; AID 602429, 2012; SUMO1 binding to a labelled peptide, TR-FRET, 1 h; actives 0.33% (n = 360,000); inhibition, % at 20 µM; in the data active means inhibition above about 37%
Target sequence (P63165 whole entry, looked up): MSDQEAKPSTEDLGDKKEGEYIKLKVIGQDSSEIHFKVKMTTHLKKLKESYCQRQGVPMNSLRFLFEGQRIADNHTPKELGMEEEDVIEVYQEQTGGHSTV
Scp1 inh: Scp-1 phosphatase inhibitors, primary screen, biochemical, colorimetric, uHTS; Carboxy-terminal domain RNA polymerase II polypeptide A small phosphatase 1 (Homo …; Recombinant Scp1, phosphopeptide, malachite green phosphate absorbance; inhibition, % at 20 µM; actives 0.88% (n = 340,000);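 active means inhibition above about 50% at 20 µM, limit read from the data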
Target sequence (Q9GZU7 76-261 limits assumed): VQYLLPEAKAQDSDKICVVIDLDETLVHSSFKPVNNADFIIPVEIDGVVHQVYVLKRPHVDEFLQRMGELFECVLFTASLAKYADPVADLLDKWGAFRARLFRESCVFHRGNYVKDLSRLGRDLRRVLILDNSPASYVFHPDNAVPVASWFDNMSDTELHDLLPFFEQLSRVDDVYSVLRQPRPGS
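Assay system: SCP-1 catalytic fragment, aa 76-261 | Buffer or medium: Tris acetate buffer pH 5.5 with MgCl2 and Tween-20 | Compound: One concentration, 20 µM, with 1.0% DMSO | Also added: Phospho 17-mer peptide substrate | Signal: Absorbance at 630 nm | Incubation: 45 min enzyme reaction at room temperature | Measure: % inhibition of SCP-1 phosphate liberation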
STEP inh: STEP phosphatase inhibitors, primary screen, biochemical, fluorescence intensity, uHTS; recombinant STEP, OMFP fluorogenic substrate; inhibition, % at 20 µM; actives 0.25% (n = 360,000); AID 588621, 2011;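 active means inhibition at 20 µM, scaled per plate between control wells, above about 37%, limit read from the data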
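Test system: STEP tyrosine phosphatase / Reagent: OMFP at 25 µM / Doses: 20 µM, 1% DMSO / Read-out: percent inhibition scaled to no-enzyme and uninhibited-enzyme controls, plate-pattern corrected / Detection: FITC-channel fluorescence of OMFP product / Medium: Bis-Tris buffer pH 6.0, 2.5 mM DTT, 0.005% Tween 20 / Schedule: 20 min at room temperature, dark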
CFTR F508del cor: F508del CFTR correction, initial screen, CFBE line, single point; activity (quench increase), % at 7.58 µM; AID 720511, 2013; actives 0.36% (n = 350,000); CFBE cells, YFP halide quenching; stimulated with forskolin plus potentiator P3; % fluorescence drop versus neutral controls;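 active means mean added fluorescence quench of at least 8% versus neutral control, with both replicates also reaching 8%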;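 further: cells transiently co-express mutant CFTR-F508del with the halide-sensitive YFP; corrector assay measuring rescue of mutant channel to the surface after 24 h compound exposure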
Numbers stand for hits; . = inactive; / = no result given; ! = not confirmed by another sample.

SMILES	DNMT1 inh	LMPTP block	SUMO1-SIM PPI	Scp1 inh	STEP inh	CFTR F508del cor
C/C(=N\NC(=O)c1cc2ccccc2cc1O)c1cc2ccccc2o1	.	.	.	90	.	.
Cc1ccc(/C=C/c2ccc(N(C)C)cc2)[n+](C)c1	.	.	.	.	.	.
CC(C)Cc1nnc(NC(=O)CC(C)c2ccccc2)s1 (stereo unspecified)	.	.	.	.	.	.
N#CC1=C(N)OC2=C(C(=O)CC(c3ccco3)C2)C1c1ccc(OCc2c(F)cccc2Cl)cc1 (stereo unspecified)	.	65.0	.	.	.	/
CCC(=O)N1C[C@H]2[C@@H](c3ccccc31)[C@H](CO)N2Cc1ccccc1Cl	/	/	/	/	/	.
C/C(=N/NC(=O)c1cc2ccccc2cc1O)C1C(=O)c2ccccc2C1=O	.	66	.	.	.	/
O=c1c2c3nc4ccccc4nc3n(/N=C/c3ccco3)c2ncn1CCC1=CCCCC1	.	.	.	88	.	/
Cc1ccc(SCCc2cc[n+](CC(=O)c3ccccc3)cc2)cc1	.	.	.	.	.	.
CCN(CC)C(=O)c1oc2ccc(S(=O)(=O)N3CCCCCC3)cc2c1C	.	.	.	.	.	.
COc1ccc(C#Cc2ccc3c(c2)O[C@H](CN(C)C(=O)Nc2cccc(OC)c2)[C@H](C)CN([C@H](C)CO)S3(=O)=O)cc1	/	/	/	/	/	8.6
COc1cc(/C=C2\C(C)=C(C#N)c3nc(N)c(C#N)c(C)c32)ccc1OCC(=O)O	.	.	45	.	.	.
COc1ccc(C(=O)OCC(=O)N2C(C)CCCC2C)cc1S(=O)(=O)N1CCOCC1 (stereo unspecified)	.	.	.	.	.	11
CCOC(=O)c1ccc(N2N=C(C)/C(=C/C=C/c3ccco3)C2=O)cc1	.	.	.	.	.	/
Cc1ccc(S(=O)(=O)Nc2cc(C)cc(CCNC=O)c2C)cc1	.	.	.	.	.	9.6
CC(C1SC(=S)NC1=O)C1SC(=S)NC1=O (stereo unspecified)	.	68	.	/	.	.
Cc1ccc(C(=O)N2CCN(S(=O)(=O)c3ccccc3[N+](=O)[O-])CC2)o1	.	.	.	.	.	.
O=C(C1=C[C@@H](c2ccccc2)C[C@@H](OCc2ccc(CO)cc2)O1)N1CCN(Cc2ccc3c(c2)OCO3)CC1	.	.	.	.	.	8.8!
CCOC(=O)C1=C(COc2ccccc2)NC(=O)NC1c1ccc2ccccc2c1 (stereo unspecified)	/	/	/	.	/	.
COC1=C(Br)C(=O)c2ncccc2C1=O	91.4	.	48.5	.	.	.
CCOc1cc(/C=N/NC(=O)C(=O)N/N=C/c2ccc(O)c(OCC)c2)ccc1O	.	.	.	.	.	.
C[C@H](CO)N1C[C@H](C)[C@H](CN(C)C(=O)Nc2ccc(F)cc2)Oc2ccc(NC(=O)C3CC3)cc2CC1=O	/	/	/	/	/	.
O=C(CN1CCN(S(=O)(=O)c2ccccc2)CC1)Nc1ccccc1Cl	.	.	.	.	.	8.5
COc1ccc(C(=O)Nc2ccccc2C(=O)NC(Cc2ccc(O)cc2)C(=O)NNC(=O)c2ccc(C)cc2)cc1 (stereo unspecified)	.	.	78	.	.	.
CO[C@@H](CN(C)C(=O)c1cnccn1)[C@H](C)CN([C@@H](C)CO)S(=O)(=O)c1ccc(Cl)cc1	/	/	/	/	/	.
CC1C=NC(S(=O)(=O)N2CC[C@@H]3[C@H](CO)N(C)c4ccc(-c5ccccc5)cc4[C@@H]32)=N1 (stereo partly specified)	/	/	/	/	/	.
SMILES	DNMT1 inh	LMPTP block	SUMO1-SIM PPI	Scp1 inh	STEP inh	CFTR F508del cor
CC(NCC(O)COCc1ccc(Cl)cc1)c1ccccc1 (stereo unspecified)	.	.	65	.	.	.
Oc1cc2c(cc1O)[C@@H](c1ccccc1)CNCC2	.	.	.	.	.	.
C[C@H]1CN([C@@H](C)CO)C(=O)c2cc(C#CCN(C)C)cnc2O[C@@H]1CN(C)C(=O)c1cnccn1	/	/	/	/	/	.
CCCN1C[C@H](C)[C@H](OC)CN(C)C(=O)c2ccc(NC(=O)C3CCC3)cc2OC[C@H]1C	/	/	/	/	/	.
COc1cc(-c2nnc(SCc3cc(=O)oc4cc(O)c(O)cc34)o2)cc(OC)c1OC	63.6	62.6	.	72.8	.	/
CCn1c(=O)cc(OCC(=O)NCc2ccc(C)o2)c2ccccc21	.	.	.	.	.	/
C[C@H](CO)N1C[C@H](C)[C@H](CN(C)S(=O)(=O)c2cccc(F)c2)Oc2ncc(-c3cccc(F)c3)cc2C1=O	/	/	/	/	/	.
COc1ccc(-c2cc(C#N)nc(N3CCNCC3)n2)cc1	79.4	.	.	.	.	/
C[C@@H]1CN([C@@H](C)CO)C(=O)c2cc(NS(=O)(=O)c3ccccc3)ccc2O[C@H]1CN(C)Cc1ccc(C(=O)O)cc1	/	/	/	/	/	.
O=C([C@H]1[C@H](CO)[C@H]2Cn3c(ccc(-c4ccccc4)c3=O)[C@H]2N1CCC(F)(F)F)N1CCOCC1	/	/	/	/	/	.
Oc1c(CN2CCOCC2)cc(CN2CCOCC2)c(O)c1O	57.5	.	.	.	.	.
CC(=O)Nc1ccc(OC(=O)c2c(-c3ccccc3Cl)noc2C)cc1	.	.	37	.	.	/
COC(=O)[C@@H]1[C@@H](CO)[C@@H]2Cn3c(ccc(-c4ccccc4F)c3=O)[C@@H]2N1C(=O)c1cnccn1	/	/	/	/	/	.
Cc1ccccc1NS(=O)(=O)c1ccc(C2CNC(=O)C2)cc1 (stereo unspecified)	.	.	.	.	.	/
CC(C)CN(CCCNC(=O)CN1C(=O)CSc2ccc(S(=O)(=O)N3CCOCC3)cc21)CC(C)C	.	.	.	.	.	10.3
CCOc1cc(/C=N/NC(=O)N/N=C/c2ccc(O)c(OCC)c2)ccc1O	/	/	/	.	/	10.8
O=C(c1cccs1)c1no[n+]([O-])c1C(=O)c1cccs1	63.8	.	.	.	.	/
OC[C@H]1[C@H](c2ccc(C#CC3(O)CCCC3)cc2)[C@H]2CN(Cc3ccccc3F)CCCCN21	/	/	/	/	/	8.9
O=C(COC(=O)c1ccc(S(=O)(=O)NCc2ccco2)cc1)NCc1ccccc1	.	.	.	.	.	.
Cc1oc2c(c1C(=O)NCc1cccnc1)C(=O)c1ccccc1C2=O	/	/	/	.	/	/
ON=Cc1cccn1-c1ccccc1	.	.	.	.	.	/
